Experimental data published in PubChem BioAssay.
Calls of active or inactive are those of the source.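 How the source made its calls, unless noted: active means viability at or under a set limit in both replicates, limit being median viability minus 3 SD (cut at about 48% in these data, passing the limit was not always enough); inconclusive means at or under the limit in just one replicate; inactive means at or above the limit in both replicates.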

How the values were obtained:
[1] = reducers of endogenous Her2 protein level, primary screen, SKBR3 breast tumor cells, AlphaScreen, ATP viability (AID 461;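 active means Her2 level under about 52% in both replicate screens, with viability over 70% of control, limit read from the data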;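 on Her2 level: lower value means less Her2 protein in the cells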;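 on viability: percent of carrier control wells set as 100% viability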); details: 18-24 h, measured here: SKBR3 viability, ATP luminescence, at 10 µM
[2] = target: Receptor tyrosine-protein kinase erbB-2 (Homo sapiens) (UniProt P04626); experiment: as above; details: 18-24 h, at 10 µM, stronger effect = lower value
[3] = SK-BR-3 cell growth inhibitors, pilot screen, 24 h, human (AID 572;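 active means viability at or below 10% of carrier control in both of two separate runs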;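 further: compound exposure lasted between 18 and 24 h rather than exactly 24 h; 100% = carrier-treated control wells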); details: SK-BR-3 viability, CellTiter-Glo luminescence, at 10 µM, stronger effect = lower value
[4] = HUVEC growth inhibition – cell-based, human, primary screen (AID 575;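 active means viability at or below 30% in both replicate assays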;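 further: 100% = median of untreated cell wells with 0.1% DMSO on each plate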); details: HUVEC proliferation, CellTiter-Glo luminescence, 72 h; at 10 µM; stronger effect = lower value
Method in brief: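 Test system: HUVEC primary cells. Quantity: 1250 endothelial cells in each well. Dosing: single-point 10 µM, DMSO 0.1% final. Incubation: 72 h treatment at 37 °C. Measured by: CTG luminescence. Control set: DMSO cell controls and MePR drug controls. Plate: collagen-coated 384-well format.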

[5] = growth inhibitors of H69AR lung tumor, primary screen, human, duplicate replicates (AID 580); details: H69AR lung tumor cells viability, ATP luminescence, 72 h; at 10 µM; stronger effect = lower value;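 further: 100% = mean luminescence of untreated wells and 0% = no signal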
[6] = reversal of MRP1-mediated doxorubicin resistance, pilot screen, H69AR cells, doxorubicin co-treatment (AID 601;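 active means viability loss from added drug above about 55%, and viability with drug at most 40%, in both replicates, limit read from the data, passing the limit was not always enough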); details: CellTiter-Glo, 72 h, at 10 µM; for differential viability (reversal): stronger effect = higher value
[7] = 384-well plate pilot, post-Golgi transport modulator project, inhibition of yeast transport mutant growth (AID 636; in the data active means inhibition above about 31%); details: absorbance 615 nm, about 18 h, stronger effect = higher value
[8] = growth suppression of yeast trafficking mutant, preliminary HTS, modulators of trafficking downstream of Golgi apparatus project, 1536-format plate, OD 615 nm (AID 637; in the data active means inhibition above about 30%); details: yeast transport mutant growth, absorbance 615 nm, 18 h; stronger effect = higher value
[9] = H69AR cells + 2 uM doxorubicin, measured here: viability with 2 uM doxorubicin, stronger effect = lower value
[10] = H69AR cells, compound alone cytotoxicity

Sequence of Receptor tyrosine-protein kinase erbB-2 (Homo sapiens) (P04626 whole entry, looked up): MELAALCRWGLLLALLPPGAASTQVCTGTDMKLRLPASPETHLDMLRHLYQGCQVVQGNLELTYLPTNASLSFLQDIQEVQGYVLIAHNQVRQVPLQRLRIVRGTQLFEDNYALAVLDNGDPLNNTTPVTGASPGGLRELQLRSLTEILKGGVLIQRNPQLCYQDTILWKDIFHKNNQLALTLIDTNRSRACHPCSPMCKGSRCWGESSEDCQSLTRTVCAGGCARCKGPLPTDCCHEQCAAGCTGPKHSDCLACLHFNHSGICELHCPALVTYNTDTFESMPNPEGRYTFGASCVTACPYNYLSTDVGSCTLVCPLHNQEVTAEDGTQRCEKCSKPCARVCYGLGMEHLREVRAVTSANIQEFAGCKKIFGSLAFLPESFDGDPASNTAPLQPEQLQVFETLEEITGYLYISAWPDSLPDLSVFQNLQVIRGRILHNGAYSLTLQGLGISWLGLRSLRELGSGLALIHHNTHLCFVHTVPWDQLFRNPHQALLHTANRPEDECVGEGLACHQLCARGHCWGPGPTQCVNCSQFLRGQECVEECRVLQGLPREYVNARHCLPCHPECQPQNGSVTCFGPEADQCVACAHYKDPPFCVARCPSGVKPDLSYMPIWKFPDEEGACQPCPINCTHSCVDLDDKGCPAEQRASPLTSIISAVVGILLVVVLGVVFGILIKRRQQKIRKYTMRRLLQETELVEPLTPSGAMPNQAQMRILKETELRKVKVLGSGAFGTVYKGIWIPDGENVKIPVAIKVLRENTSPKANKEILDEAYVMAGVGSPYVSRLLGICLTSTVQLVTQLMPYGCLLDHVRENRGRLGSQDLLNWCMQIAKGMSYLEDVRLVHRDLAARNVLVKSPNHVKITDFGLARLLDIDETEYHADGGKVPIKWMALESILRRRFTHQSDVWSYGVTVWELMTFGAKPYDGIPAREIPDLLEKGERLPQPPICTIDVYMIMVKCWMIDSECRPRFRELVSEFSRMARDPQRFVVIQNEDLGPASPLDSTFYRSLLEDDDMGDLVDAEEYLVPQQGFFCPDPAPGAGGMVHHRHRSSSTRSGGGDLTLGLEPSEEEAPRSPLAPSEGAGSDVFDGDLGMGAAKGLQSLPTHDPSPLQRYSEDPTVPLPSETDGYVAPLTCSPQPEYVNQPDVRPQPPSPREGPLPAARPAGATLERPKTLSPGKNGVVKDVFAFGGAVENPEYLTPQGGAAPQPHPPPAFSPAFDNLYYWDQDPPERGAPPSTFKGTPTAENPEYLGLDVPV

| SMILES | viability [1] [%] | Her2 level [2] | viability [3] | viability [4] | viability [5] | differential viability (reversal) ([6]; H69AR cells + 2 uM doxorubicin) | viability [6, 9] [%] | viability [6, 10] [%] | inhibition [7] | inhibition [8] |
| --- | --- | --- | --- | --- | --- | --- | --- | --- | --- | --- |
| Cc1cc(NC(=O)c2ccccc2Oc2ccccc2)no1 | 97 | 92.5% (inactive) | 97% (inactive) | 93.5% (inactive) | 110% (inactive) | 16.8% (inactive) | 93.5 | 110 | -5.33% (inactive) | 2.42% (inactive) |
| O=C(Nc1ccncc1)c1cncc(Br)c1 | 78 | 95.5% (inactive) | 78% (inactive) | 114% (inactive) | 100% (inactive) | 4.04% (inactive) | 96.4 | 100 | -2.57% (inactive) | 1.5% (inactive) |
| COc1cccc(N2CCN(CC(=O)Nc3nnc(-c4ccccc4)s3)CC2)c1 | 86 | 86% (inactive) | 86% (inactive) | 54.7% (inactive) | 83.5% (inactive) | -19.7% (inactive) | 103 | 83.5 | -3.12% (inactive) | -1.64% (inactive) |
| Cc1cc(C(=O)NCCCc2ccccc2)no1 | 100 | 86% (inactive) | 100% (inactive) | 91.4% (inactive) | 107% (inactive) | 18.6% (inactive) | 88.7 | 107 | -5% (inactive) | -2.83% (inactive) |
| [O-][n+]1c2c(nn1-c1ccccc1Cl)-c1nonc1CC2 | 102 | 85% (inactive) | 102% (inactive) | 115% (inactive) | 105% (inactive) | 20% (inactive) | 85.5 | 105 | -5.54% (inactive) | -0.67% (inactive) |
| N#CCSc1nc(-c2ccccc2)cs1 | 86.5 | 98.5% (inactive) | 86.5% (inactive) | 109% (inactive) | 98% (inactive) | -0.97% (inactive) | 98.9 | 98 | -1.71% (inactive) | 2.58% (inactive) |
| CCOC(=O)CSc1nnc(-c2ccccc2OC)o1 | 116 | 96% (inactive) | 116% (inactive) | 80.2% (inactive) | 94.8% (inactive) | -11% (inactive) | 106 | 94.8 | -6.44% (inactive) | -6.51% (inactive) |
| COc1ccc(-n2c(SCC(=O)c3c(N)n(C)c(=O)n(C)c3=O)nc3ccccc32)cc1 | 105 | 71.5% (inactive) | 105% (inactive) | 90% (inactive) | 98.5% (inactive) | 12.6% (inactive) | 86 | 98.5 | -4.73% (inactive) | 1.9% (inactive) |
| CCOc1ccc(C2CC(c3cccc(C)c3)n3ncnc3N2)cc1 (stereo not given) | 101 | 100% (inactive) | 101% (inactive) | 94% (inactive) | 111% (inactive) | 18% (inactive) | 93.1 | 111 | 1.41% (inactive) | -3% (inactive) |
| O=C(Nc1cccnc1)c1ccc2c(c1)C(=O)N(Cc1cccnc1)C2=O | 96.5 | 99.5% (inactive) | 96.5% (inactive) | 103% (inactive) | 102% (inactive) | 7.77% (inactive) | 94.7 | 102 | -2.93% (inactive) | -1.64% (inactive) |
| Cc1cc(O)c(C2(C(F)(F)F)NCCNC2=O)cc1C (stereo not given) | 100 | 96% (inactive) | 100% (inactive) | 99.5% (inactive) | 98.8% (inactive) | 7.08% (inactive) | 91.7 | 98.8 | -4.61% (inactive) | -0.32% (inactive) |
| Cn1cnc2c(N3CCCCC3)nccc21 | 116 | 104% (inactive) | 116% (inactive) | 87.3% (inactive) | 90.5% (inactive) | -5.21% (inactive) | 95.7 | 90.5 | -4.16% (inactive) | -1.64% (inactive) |
| O=C1NC(c2ccccc2)(C(F)(F)F)SC2=CCCCCN12 (stereo not given) | 90.5 | 106% (inactive) | 90.5% (inactive) | 86.2% (inactive) | 94.3% (inactive) | 2.37% (inactive) | 92 | 94.3 | -3.29% (inactive) | -3.33% (inactive) |
